Most compounds without a hit are left out; they make up all but 2.3% or so of the library.
PLAP activator: PLAP enzyme activators, biochemical, luminescence, HTS; purified PLAP enzyme, luminescent substrate read-out; active compounds read high; activation fold at 20 µM; AID 696, 2007; hit rate 1.2% among 96,000; in the data active = activation fold above about 2
Ecoli tolC: growth inhibitors of E. coli tolC mutant, primary screen, strain BW25113 ΔtolC::kan, 384-well; growth inhibition, % at 10 µM (by protocol); hit rate 2.2% among 65,000; OD615;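 active = growth inhibition at or above a cutoff equal to the mean over every tested compound plus 3 SD, cut at about 60% in these data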;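 note: growth measured after 20 h incubation at 37 °C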
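signal = optical density read at 615 nm | test system = E. coli ΔtolC::kan strain BW25113 | timing = 20 h compound exposure of bacteria at 37 °C | buffer or medium = LB medium plus 50 µg/mL kanamycin | compound dosing = 10 µM final, single dose | evaluation = % inhibition of E. coli growth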
HePTP inhibitor: inhibitors of human HePTP phosphatase, primary screen, biochemical, absorbance, leukemia target; inhibition, % at 20 µM; AID 521, 2006; hit rate 0.64% among 110,000; recombinant HePTP phosphatase activity, OD absorbance; in the data active = inhibition above about 50%;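 note: plate controls were vehicle for no effect and reference inhibitor for full effect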
Target sequence (P35236 whole entry, looked up): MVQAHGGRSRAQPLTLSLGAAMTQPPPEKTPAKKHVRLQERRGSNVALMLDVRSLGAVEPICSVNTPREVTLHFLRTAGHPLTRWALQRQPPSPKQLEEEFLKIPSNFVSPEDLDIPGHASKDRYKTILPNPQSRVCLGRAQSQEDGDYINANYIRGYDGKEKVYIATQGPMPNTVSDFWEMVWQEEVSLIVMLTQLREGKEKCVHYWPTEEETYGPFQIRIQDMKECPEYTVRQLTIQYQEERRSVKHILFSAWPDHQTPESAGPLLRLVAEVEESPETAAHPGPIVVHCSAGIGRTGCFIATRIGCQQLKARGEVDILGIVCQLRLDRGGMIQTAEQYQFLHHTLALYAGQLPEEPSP
Ecoli WT expand: growth inhibitors of wild-type E. coli, primary screen, strain BW25113, expanded library, OD600. growth inhibition, % at 100 µM. hit rate 0.15% among 98,000. OD600 absorbance;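 active = growth inhibition above about 50% at one test dose, limit read from the data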;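 note: growth measured after 20 h incubation at 37 °C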
AP complement: alternative complement pathway inhibitors, primary screen, biochemical, ELISA, human serum, orthogonally pooled compounds; LPS-coated ELISA, C3 deposition; tested in compound mixtures; inhibition, % at 5 µM; hit rate 0.08% among 62,000; AID 1235, 2008;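 active = inhibition above 30% in each of the two pooled mixtures holding the compound, so the lower value exceeds 30%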;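 note: 0% = serum in Mg-EGTA without compound and 100% = EDTA serum blank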
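Medium: diluted human serum in Mg2+-EGTA GVB++. Assay system: human serum complement alternative pathway, C3 deposition onto LPS. Also added: Plate-bound LPS. Technique: Anti-C3 ELISA, OD 450 nm. Measure: percent inhibition. Incubation: 1 h at 37 °C. Dosing: 5 µM each compound, pools of ten, 50 µM per pool.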
Starred values were filed as active, the others as inactive; nt = no result given.

SMILES	PLAP activator	Ecoli tolC	HePTP inhibitor	Ecoli WT expand	AP complement
CCCCOc1ccc(C(=O)N2c3ccccc3CC2C)cc1 (centres undefined)	nt	nt	104*	nt	nt
CCOCCCN(C(=O)Nc1ccc(CC)cc1)C1CCN(C(C)=O)CC1	1.2	-12	-11	0	3
CCOC(=O)c1ccc(-n2c(=O)[nH]c3ccccc3c2=O)cc1	2*	12	0	-8	-11
COc1ccc2nc(NC(=O)C(NS(=O)(=O)c3cccs3)C(C)C)sc2c1 (centres undefined)	2.2*	16	14	-9	3
C/C(=N\NC(=O)c1cccc(S(=O)(=O)Nc2ccccc2Cl)c1)c1ccc(-n2ccnc2)cc1	1.5	nt	nt	-7	nt
COc1cc(/C=C2/C(=O)NN(c3ccc(Cl)cc3)C2=O)cc(Br)c1O	nt	nt	92*	nt	nt
CCCCCn1c(N2CCN(c3cccc(Cl)c3)CC2)nc2c1c(=O)[nH]c(=O)n2C	2*	-1	4	-3	14
Cc1cccc(C)c1NC(=O)CN(C)CC(=O)Nc1cc(Cl)ccc1C#N	1.9	nt	nt	-1	nt
O=C(CN1CCC(NC(=O)Nc2ccccc2-c2ccccc2)CC1)NCc1ccco1	2.2*	4	7	7	8
CCCCCn1c(=NC(C)=O)c(C#N)cc2c(=O)n3ccccc3nc21	1.2	33	8	-1	14
Fc1cccc(-c2cc3nc4c(c(N5CCOCC5)n3n2)CCCC4)c1	1.7	100*	9	-7	16
Cc1nc2ncnn2c(N2CCN(c3cccc(C(F)(F)F)c3)CC2)c1C	2*	42	4	7	-8
O=C(NNC(=S)NC(=O)c1cccnc1)c1ccccc1	2.1*	nt	nt	53*	nt
Cc1cccc(Nc2ncnc3nc[nH]c23)c1	nt	-5	2	1	12
COCCNC(=S)Nc1ccc(F)cc1	nt	nt	-11	nt	nt
Cc1c(Cl)cccc1NC(=O)C(=O)NC1CC(C)(C)NC(C)(C)C1	nt	nt	2	nt	nt
O=C(O)c1cc(Cl)c2ccccc2c1O	1.1	66*	10	13	11
CCN(CC(=O)NC(=O)NCc1ccco1)Cc1nc2ccccc2c(=O)[nH]1	nt	3	16	2	3
N#CC1=C(N)SC(N)=C(C#N)C1CCC1CCCCC1	1	99*	-1	8	-6
CC1CCN(C(C(=O)Nc2ccc3c(c2)OCO3)c2ccccc2)CC1 (centres undefined)	2.2*	7	6	3	11
CC(C)c1ccc(-c2cc(C(=O)O)c3ccccc3n2)cc1	nt	nt	1	nt	nt
N#Cc1nc(-c2cccc(Cl)c2)oc1NCc1cccnc1	2*	nt	nt	-2	nt
CCOC(=O)c1[nH]c(=O)[nH]c1CSc1nc2ccccc2o1	nt	nt	9	nt	nt
CCCCN(/C=C/C(=O)c1ccccc1)S(=O)(=O)c1ccccc1	nt	nt	9	nt	nt
CC1=C(C(=O)Nc2cccc(Cl)c2C)C(c2cccc([N+](=O)[O-])c2)NC(=O)N1 (centres undefined)	nt	nt	4	nt	nt
SMILES	PLAP activator	Ecoli tolC	HePTP inhibitor	Ecoli WT expand	AP complement
CC1(C)CC(=O)c2cnn(-c3nc4ccccc4[nH]3)c2C1	2.1*	5	-2	7	-4
O=C(CN(C1CC1)S(=O)(=O)c1ccc(S(=O)(=O)NC2CCCCC2)cc1)Nc1ccccc1	0.9	83*	2	-12	4
C=C(C)Cn1c(SCCCO)nc2c1c(=O)[nH]c(=O)n2C	0.9	3	-2	4	-8
O=S(=O)(c1ccc(NC(=S)Nc2ccccc2)cc1)N1CCc2ccccc21	nt	nt	6	nt	nt
Cc1ccc2oc(-c3ccc(NC(=O)c4ccc(C(C)(C)C)cc4)cc3O)nc2c1	nt	nt	1	nt	nt
COc1ccc(CC(=O)Nc2ccc(O)c(-c3nc4cc(Cl)ccc4o3)c2)cc1OC	nt	nt	-6	nt	nt
COc1ccc(-n2c(SCC(=O)NNC(=O)c3ccccc3C)nnc2-c2ccncc2)cc1	2.1*	nt	nt	6	nt
CCOC(=O)N/N=C(\C)c1ccc(O)cc1O	nt	nt	-7	nt	nt
CSc1cccc(NS(=O)(=O)c2ccc(F)cc2)c1	1.3	29	2	24	34*
c1cnc(N2CCN(c3ncnc4c3oc3ccccc34)CC2)nc1	1.2	1	5	nt	22

High-throughput results as filed in PubChem BioAssay.
